Measured values reported in BindingDB's records for doi:10.1016/j.bmcl.2012.02.015 (Glaxosmithkline, 2012).

Molecular target: Muscarinic acetylcholine receptor M3 (Homo sapiens, UniProt P20309)
Assay: Antagonist potency at human muscarinic acetylcholine M3 receptor expressed in CHO cells assessed as inhibition of Ach-induced calcium mobilization by FLIPR analysis relative to control
Summary of the method: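 Human M3 receptor in CHO cells, ACh-stimulated calcium mobilization by FLIPR. pA2 derived from the ratio of the ACh EC50 with and without antagonist. Run only where the IC50 was below 10 nM. Values above 11 could not be determined accurately.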

Sequence of Muscarinic acetylcholine receptor M3 (P20309 whole entry): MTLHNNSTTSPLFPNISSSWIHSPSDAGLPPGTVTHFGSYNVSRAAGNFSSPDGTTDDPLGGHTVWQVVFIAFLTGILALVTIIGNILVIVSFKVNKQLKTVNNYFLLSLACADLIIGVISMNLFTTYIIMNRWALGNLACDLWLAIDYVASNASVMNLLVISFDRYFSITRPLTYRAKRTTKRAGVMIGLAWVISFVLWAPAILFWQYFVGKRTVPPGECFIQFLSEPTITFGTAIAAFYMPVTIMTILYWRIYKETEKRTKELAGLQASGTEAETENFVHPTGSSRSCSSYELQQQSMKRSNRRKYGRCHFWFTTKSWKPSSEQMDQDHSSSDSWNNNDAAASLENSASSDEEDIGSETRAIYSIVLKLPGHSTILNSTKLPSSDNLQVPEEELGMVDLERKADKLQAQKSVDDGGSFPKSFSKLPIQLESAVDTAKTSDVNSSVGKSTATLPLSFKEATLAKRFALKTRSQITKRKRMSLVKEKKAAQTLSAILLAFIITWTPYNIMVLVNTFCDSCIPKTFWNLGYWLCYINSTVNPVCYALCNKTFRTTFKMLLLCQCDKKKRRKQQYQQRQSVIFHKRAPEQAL

Point of comparison: `C[N+]1(CC2CC2)C2CCC1CC(CC(C#N)(c1ccccc1)c1ccccc1)C2` (stereo not drawn), Kd 0.0501 nM. Against it:
- CCC[N+]1(C)C2CCC1CC(CC(C#N)(c1ccccc1)c1ccccc1)C2 (stereo not drawn) — the same, 0.0501 nM
- COCCOCC[N+]1(C)C2CCC1CC(CC(C#N)(c1ccccc1)c1ccccc1)C2 (stereo not drawn) — 13-fold higher, 0.631 nM
- CC[N+]1(C)C2CCC1CC(CC(C#N)(c1ccccc1)c1ccccc1)C2 (stereo not drawn) — the same, 0.0501 nM
- C[N+]1(CCO)C2CCC1CC(CC(C#N)(c1ccccc1)c1ccccc1)C2 (stereo not drawn) — 3.2-fold higher, 0.158 nM
- C=CC[N+]1(C)C2CCC1CC(CC(C#N)(c1ccccc1)c1ccccc1)C2 (stereo not drawn) — 25-fold higher, 1.26 nM
- COCC[N+]1(C)C2CCC1CC(CC(C#N)(c1ccccc1)c1ccccc1)C2 (stereo not drawn) — 10-fold higher, 0.501 nM
- C[N+]1(CCCC#N)C2CCC1CC(CC(C#N)(c1ccccc1)c1ccccc1)C2 (stereo not drawn) — 3.2-fold higher, 0.158 nM
